Data as given in ChEMBL document CHEMBL4725387, “Synthesis and pharmacological evaluation of piperidine (piperazine)-amide substituted derivatives as multi-target antipsychotics” (Bioorg Med Chem Lett, 2020).
Active and inactive are the calls of the source. No cut-off for these calls is given here.

Experiments:
[1] = target: 5-hydroxytryptamine receptor 2A (Homo sapiens, UniProt P28223); test: Binding affinity to 5HT2A receptor (unknown origin)
[2] = target: T1, 5-hydroxytryptamine receptor 1A (Homo sapiens, UniProt P08908); test: Binding affinity to 5HT1A receptor (unknown origin)
T1 sequence (P08908 whole entry): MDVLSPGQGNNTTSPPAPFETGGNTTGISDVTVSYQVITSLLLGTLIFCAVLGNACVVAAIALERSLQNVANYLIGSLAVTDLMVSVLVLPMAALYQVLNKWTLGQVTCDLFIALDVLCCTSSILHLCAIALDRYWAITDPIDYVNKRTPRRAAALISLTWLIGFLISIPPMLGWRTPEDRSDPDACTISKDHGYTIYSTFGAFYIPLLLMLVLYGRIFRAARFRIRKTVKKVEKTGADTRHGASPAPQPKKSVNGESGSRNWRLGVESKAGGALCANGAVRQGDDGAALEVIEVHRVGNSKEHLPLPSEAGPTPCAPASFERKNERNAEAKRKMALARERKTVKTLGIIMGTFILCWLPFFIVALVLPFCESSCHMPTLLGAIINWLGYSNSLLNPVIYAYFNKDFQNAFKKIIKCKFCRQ
In short: (§1)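 Radioligand displacement binding. Ki is the mean ± SEM of three experiments.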

D(2) dopamine receptor = D(2) dopamine receptor (Homo sapiens, UniProt P14416); test: Binding affinity to D2 receptor (unknown origin); in short: as §1
D(2) dopamine receptor, sequence (P14416 whole entry): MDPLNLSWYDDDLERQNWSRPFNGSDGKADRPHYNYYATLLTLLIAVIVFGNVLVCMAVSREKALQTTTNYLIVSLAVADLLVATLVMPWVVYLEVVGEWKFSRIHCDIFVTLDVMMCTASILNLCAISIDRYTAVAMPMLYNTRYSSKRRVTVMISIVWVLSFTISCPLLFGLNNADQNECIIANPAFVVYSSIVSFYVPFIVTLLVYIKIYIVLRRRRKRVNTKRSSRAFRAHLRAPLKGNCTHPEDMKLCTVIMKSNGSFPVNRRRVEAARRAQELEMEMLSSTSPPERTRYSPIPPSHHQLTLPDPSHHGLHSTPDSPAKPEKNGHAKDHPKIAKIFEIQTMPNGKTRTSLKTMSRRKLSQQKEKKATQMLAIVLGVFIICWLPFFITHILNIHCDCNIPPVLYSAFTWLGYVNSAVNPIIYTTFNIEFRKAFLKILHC

Mus musculus [3] = test: Antipsychotic activity in po dosed mouse assessed as suppression in DOI-induced head twitching response; assay type: functional
In short: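 Mouse head twitch induced by DOI 1.0 mg/kg ip. Oral pretreatment at 0.01, 0.03, 0.1, 0.3 and 1.0 mg/kg in 30% PEG 400. ED50 reported with 95% confidence limits.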

[4] = Therapeutic index, ratio of ED50 for induction of catalepsy in po dosed mouse to ED50 for antipsychotic activity in po dosed mouse assessed as suppression of apomorphine-induced climbing; assay type: toxicity, organism-based; conditions: in vivo, read-out: Ratio ED50
In short: (§2)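 Therapeutic index is the catalepsy ED50 divided by the efficacy ED50 from the apomorphine climbing or MK-801 hyperactivity model. All were oral dosing in mice, vehicle 30% PEG 400.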

[5] = Therapeutic index, ratio of ED50 for induction of catalepsy in po dosed mouse to ED50 for antipsychotic activity in po dosed mouse assessed as reduction in MK-801-induced hyperlocomotor activity; assay type: toxicity, organism-based; conditions: in vivo, read-out: Ratio ED50; in short: as §2
[6] = Induction of catalepsy in po dosed mouse by vertical grid and elevated bar test; assay type: organism-based; conditions: in vivo
In short: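 Mouse catalepsy scored by vertical grid and elevated bar tests. Oral doses of 1, 5, 15, 45 and 100 mg/kg in 30% PEG 400. ED50 reported with 95% confidence limits.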

Mus musculus [7] = test: Antipsychotic activity in po dosed mouse assessed as suppression of apomorphine-induced climbing behaviour; assay type: functional
In short: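 Mice climbing induced by apomorphine 1.0 mg/kg sc. Test article given po at 0.01, 0.03, 0.1, 0.3 and 1.0 mg/kg in 30% PEG 400. ED50 reported with 95% confidence limits.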

Mus musculus [8] = test: Antipsychotic activity in po dosed mouse assessed as reduction in MK-801-induced hyperlocomotor activity; assay type: functional
In short: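 Mice hyperactivity induced by MK-801 0.3 mg/kg sc, locomotor activity recorded. Oral dosing at 0.01–1.0 mg/kg (five doses) in 30% PEG 400. ED50 reported with 95% confidence limits.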

Rattus norvegicus [9] = test: Memory enhancement effect in rat assessed as increase in total exploratory time for novel objects at 0.1 mg/kg, po administered 1 hr prior to acquisition trial and measured after 24 hrs by novel object recognition test; assay type: functional, organism-based; conditions: time 25.0 hrs
Rattus norvegicus [10] = test: Antipsychotic activity in po dosed rat assessed as suppression in conditioned avoidance response measured after 90 mins by CAR test; assay type: functional; conditions: 1.5 h
In short: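 Rat conditioned avoidance responding tested 90 min after a single oral dose of 0.05, 0.15, 0.45 or 1.35 mg/kg in 30% PEG 400. n = 10 per group. Mean ± SEM, compared with vehicle (P < 0.05). ED50 reported.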

5-hydroxytryptamine receptor 2A, sequence (P28223 whole entry): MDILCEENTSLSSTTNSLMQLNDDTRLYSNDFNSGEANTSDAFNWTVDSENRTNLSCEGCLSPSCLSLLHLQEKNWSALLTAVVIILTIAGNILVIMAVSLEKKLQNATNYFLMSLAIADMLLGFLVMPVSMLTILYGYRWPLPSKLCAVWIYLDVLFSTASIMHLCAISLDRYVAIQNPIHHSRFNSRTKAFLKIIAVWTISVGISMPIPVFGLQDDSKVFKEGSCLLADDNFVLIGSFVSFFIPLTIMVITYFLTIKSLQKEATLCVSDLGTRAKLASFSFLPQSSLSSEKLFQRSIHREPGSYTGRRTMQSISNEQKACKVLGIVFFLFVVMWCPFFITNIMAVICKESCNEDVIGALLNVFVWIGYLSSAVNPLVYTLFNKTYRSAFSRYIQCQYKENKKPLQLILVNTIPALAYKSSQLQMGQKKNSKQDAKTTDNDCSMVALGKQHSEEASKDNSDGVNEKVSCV

SMILES	Ki [1] [µM]	Ki [2] [µM]	Ki (D(2) dopamine receptor) [µM]	other results
CC(=O)Nc1ccc(OCCCN2CCN(c3cccc(Cl)c3Cl)CC2)cc1	0.289	> 10	0.167	–
O=C(CCCN1CCC(O)(c2ccc(Cl)cc2)CC1)c1ccc(F)cc1 [HALOPERIDOL]	–	–	–	ED50 (Mus musculus [3]): 0.92 mg/kg; selectivity ratio [4]: 6.8; selectivity ratio [5]: 22.5; ED50 [6]: 3.6 mg/kg; ED50 (Mus musculus [7]): 0.53 mg/kg; ED50 (Mus musculus [8]): 0.16 mg/kg
CC(=O)Nc1ccc(OCCCN2CCN(c3nsc4ccccc34)CC2)cc1	0.117	0.0697	0.0791	–
CC(=O)Nc1ccc(OCCCN2CCC(c3noc4cc(F)ccc34)CC2)cc1F	0.0418	0.122	0.148	–
CC(=O)Nc1ccc(OCCCN2CCN(c3cccc4ccsc34)CC2)cc1	0.109	0.258	0.0163	–
Cc1nc2n(c(=O)c1CCN1CCC(c3noc4cc(F)ccc34)CC1)CCCC2 [RISPERIDONE]	–	–	–	ED50 (Mus musculus [3]): 0.019 mg/kg; ED50 [6]: 1.2 mg/kg; ED50 (Mus musculus [7]): 0.025 mg/kg; Activity (Rattus norvegicus [9]): inactive; ED50 (Rattus norvegicus [10]): 0.49 mg/kg; ED50 (Mus musculus [8]): 0.011 mg/kg
COc1ccccc1N1CCN(CCCOc2ccc(NC(C)=O)cc2)CC1	> 10	> 10	0.467	–
CC(=O)Nc1ccc(OCC(O)CN2CCC(c3noc4cc(F)ccc34)CC2)cc1 (stereo unspecified)	0.0722	0.156	0.119	–
O=C(Nc1ccc(OCCCN2CCC(c3noc4cc(F)ccc34)CC2)cc1)c1ccccc1	> 10	> 10	> 10	–
CC(=O)Nc1ccc(OCCCN2CCN(c3ccccn3)CC2)cc1	2.34	1.99	> 10	–
